Calpain2 inh: inhibitors of pig calpain II; purified calpain II, fluorogenic peptide substrate, 30 min; inhibition, % at 16 µM; 220,000 tested, 0.37% active; AID 1236;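 active means inhibition above about 50%, limit read from the data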
PMI act hi M6P: PMI (human) activation, high substrate; P34949; coupled PMI enzyme assay, resazurin fluorescence, 20 min; hits give high values; 1 = untreated enzyme, 0 = substrate-free blank; activation factor at 20 µM; 190,000 tested, 0.34% active; AID 1216;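 active means activation factor of 2 or more at 20 µM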
Target sequence (P34949 whole entry, looked up): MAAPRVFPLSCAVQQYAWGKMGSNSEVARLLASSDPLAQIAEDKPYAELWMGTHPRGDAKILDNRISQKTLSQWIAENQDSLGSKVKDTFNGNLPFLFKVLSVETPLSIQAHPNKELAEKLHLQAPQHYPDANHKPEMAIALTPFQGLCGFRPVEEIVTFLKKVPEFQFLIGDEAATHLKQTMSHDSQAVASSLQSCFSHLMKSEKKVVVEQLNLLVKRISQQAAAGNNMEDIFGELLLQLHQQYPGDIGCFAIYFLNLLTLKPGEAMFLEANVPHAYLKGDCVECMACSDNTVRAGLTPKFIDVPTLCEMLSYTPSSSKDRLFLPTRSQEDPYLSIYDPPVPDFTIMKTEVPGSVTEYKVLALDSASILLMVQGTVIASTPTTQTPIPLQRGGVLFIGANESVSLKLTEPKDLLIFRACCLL
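Test system: human PMI in coupled enzyme assay; Input: PMI at 15 ng/mL final; Medium: HEPES buffer, pH 7.4; Schedule: 20 min incubation at room temperature; Technique: resorufin fluorescence at Ex 544/Em 590 nm; Compound: 20 µM single dose; Probe or stimulus: Near-saturating mannose-6-phosphate, 1.0 mM.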
PMI act: increases human mannose-6-phosphate isomerase activity. activation factor at 20 µM. P34949. 190,000 tested, 0.005% active. purified human PMI, coupled resazurin fluorescence, 20 min; hits give high values; 1 = vehicle control, 0 substrate-free wells;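 active means activation factor of 2 or more at 20 µM, relative to plate controls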
Rad51 HR inh: blocks human Rad51 in homologous recombination; Q06609; hRad51 DNA strand exchange, fluorescence dequenching; inhibition, % at 10 µM; 200,000 tested, 0.085% active; AID 1385;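 active means inhibition above 40% at the single screening dose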;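 further: 0% = DMSO control wells and 100% = blanks with heterologous ssDNA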
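material = hRad51 filaments on single-stranded DNA | timing = filaments 15 min 37 °C, then compound 30 min | signal = FRET fluorescence dequenching, excitation 485 nm, emission 520 nm | benchmarks = control wells and blank wells on each plate | evaluation = percent inhibition relative to plate controls and blanks | compound = 10 µM final, single point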
L major viab: reduces viability of Leishmania major promastigotes | 200,000 tested, 9% active | inhibition, % at 10 µM | resazurin fluorescence viability; in the data active means inhibition above about 50%;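 further: promastigotes grown with compound for 44 hours at 28 °C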
WT yeast gro inh: growth inhibition of WT yeast, mitochondrial fusion screen | 190,000 tested, 2.1% active | AID 1362 | mitochondrial fusion phenotypic screen, WT strain | inhibition, % at 10 µM; in the data active means inhibition above about 58%; tested in S. cerevisiae
The depositor's hits bear a star; . = no result shown. Compounds with a hit are over-represented: about 9.8% of the library has one in this group of screens.

SMILES | Calpain2 inh | PMI act hi M6P | PMI act | Rad51 HR inh | L major viab | WT yeast gro inh
COc1ccc(C(C[N+](=O)[O-])c2c(-c3ccccc3)cc3ccccn23)cc1OC (centres undefined) | -39 | 1.6 | 1.3 | . | 100* | 39
CCNC(=S)N1CCCC(C(N)=O)C1 (centres undefined) | 7 | 1 | 1.1 | 12 | 3 | -6
CN(C)C(=O)COC(=O)c1cccc(CN2C(=O)c3ccccc3C2=O)c1 | 44 | 1 | 1 | 4 | -6 | 3
COc1ccc(Nc2nc(-c3ccccc3)c3ccccc3n2)cc1 | 35 | 0.9 | 0.9 | 6 | 34 | 64*
CN1CC2([N+](=O)[O-])CC=C(OCCO)C([N+](=O)[O-])(C1)C2 (centres undefined) | -5 | 1 | 1.1 | 9 | -7 | -15
Cc1ccc(/C(O)=C2\C(=O)C(=O)N(Cc3cccnc3)C2c2ccccc2[N+](=O)[O-])cc1 (centres undefined) | 19 | 1.3 | 1.3 | -4 | -10 | -9
CCN(CC)S(=O)(=O)c1cc(NS(=O)(=O)c2ccccc2)ccc1C | 56* | 0.9 | 0.9 | -1 | 52* | -19
CC(=O)Nc1ccc(S(=O)(=O)Nc2nc3ccccc3nc2Nc2cccc(S(N)(=O)=O)c2)cc1 | 1 | . | . | 7 | . | .
CN(CC(=O)Nc1ccc(S(=O)(=O)N2CCCC2)cc1)Cc1ccc(Cl)cc1 | 11 | 0.8 | 0.9 | 7 | 17 | -4
CN(C)c1nc(N)c2ncc(=S)[nH]c2n1 | -171 | 1.5 | 1 | 5 | -7 | -6
CCOC(=O)c1sc(S(C)=O)c2c1CCc1conc1-2 (centres undefined) | 0 | . | . | -10 | . | .
CCC(=O)c1ccc(OCC(O)CNCc2ccc(F)cc2)cc1 (centres undefined) | 21 | 0.9 | 1 | 2 | 80* | -6
S=C(c1ccc2c(c1)OCO2)N1CCOCC1 | 10 | . | . | -3 | . | .
CCOc1cc(CNCCSc2nnnn2C)cc(Br)c1OCc1ccccc1 | -9 | 1 | 0.9 | -10 | 19 | 1
CC/C(=N\NC(=O)c1ccc(CN(C)S(=O)(=O)c2ccc(C)cc2)cc1)c1ccc(OC(F)F)cc1 | 2 | 1 | 0.9 | -11 | 12 | -5
O=C(/C(=C/O)N=Nc1ccccc1)c1ccncc1 | 8 | 0.9 | 0.9 | 4 | 4 | 2
O=C(Nc1ccccc1)N1N=C(c2ccc(F)cc2)CC1c1ccc(F)cc1 (centres undefined) | 33 | 0.8 | 0.9 | . | 92* | 46
COc1ccc(C2(O)CCN(CCCCOc3ccccc3)CC2)cc1 | 19 | 1 | 0.9 | -5 | 95* | 32
CCn1nnnc1SCC(=O)Nc1ccc(OC)cc1 | -8 | 1 | 1 | 9 | 1 | -4
COc1ccc2cc(C(c3nnnn3C3CCCCC3)N3CCCCCC3)c3nnnn3c2c1 (centres undefined) | . | . | . | . | 21 | .
Cc1ccc(N(CC(=O)N=Nc2c(O)[nH]c3ccccc23)S(C)(=O)=O)c(C)c1 | -56 | 0.9 | 0.9 | . | 2 | -3
CC/C(O)=C1\C(=O)CC(c2ccccc2)CC1=NCCc1c(C)[nH]c2ccc(C)cc12 (centres undefined) | -15 | 1 | 0.9 | 5 | 73* | 18
Cc1ccccc1-c1nn(-c2ccc(F)cc2F)cc1CNC1CC1 | 2 | 0.9 | 0.9 | . | 7 | -3
O=C(CSC1=Nc2ccccc2C2CC=NN12)Nc1ccc2c(c1)OCO2 (centres undefined) | 26 | 1 | 1 | -5 | 55* | 29
O=C(NCCCn1ccnc1)c1cc2nc(-c3ccc(Br)cc3)cc(C(F)(F)F)n2n1 | -61 | 1.1 | 1.1 | -18 | 99* | 30
SMILES | Calpain2 inh | PMI act hi M6P | PMI act | Rad51 HR inh | L major viab | WT yeast gro inh
CCOC(=O)C1CCCN(c2c(NCCCN(C)c3ccccc3)c(=O)c2=O)C1 (centres undefined) | 100* | 0.9 | 0.9 | 2 | 0 | 14
CCCCN(CC)S(=O)(=O)c1ccc2c(c1)n(C)c(=O)c(=O)n2C | -44 | . | . | . | . | .
CC(C)(C)C(=O)/C(=C/c1ccncc1)n1cncn1 | -22 | 1.1 | 1.1 | -5 | 100* | 3
S=c1nc(-c2ccccc2Cl)n(Cc2cccnc2)c2c1CCCC2 | 1 | 1 | 0.9 | . | -5 | -10
CC(=O)NC(c1ccco1)c1ccc2cccnc2c1O (centres undefined) | -11 | 0.7 | 0.8 | -4 | 98* | 32
O=C(c1ccc(C(F)(F)F)cc1)C1CCCN(Cc2cccn2-c2ncccn2)C1 (centres undefined) | -20 | 1 | 1 | 2 | 71* | -9
CCN(CC(O)Cn1c2ccccc2c2ccccc21)S(=O)(=O)c1ccc(F)cc1 (centres undefined) | 69* | 0.8 | 0.8 | -10 | 13 | 65*
NS(=O)(=O)c1ccc(N2N=C(c3ccccc3)CC2c2cccc(F)c2)cc1 (centres undefined) | -349 | 0.7 | 0.7 | -2 | 41 | 85*
COc1cc(NS(=O)(=O)c2ccc(NC(=S)NC(=O)c3sc4ccccc4c3Cl)cc2)nc(OC)n1 | 58* | 1 | 0.8 | 10 | -8 | 3
CCn1c(SCC(=O)Nc2ccc3c(c2)c2ccccc2n3CC)nnc1-c1cnccn1 | -56 | 1.1 | 0.9 | 2 | 99* | 22
CCCCN(CCCC)C(=O)C[n+]1cccc(/C=N/O)c1 | -17 | 1.1 | 1.1 | 2 | -4 | -9
COc1cc(/C=N/N=C/c2c[nH]c(=O)c(C#N)c2Nc2ccccc2)ccc1O | -17 | . | . | 2 | . | .
CC(Nc1nc(N2CCNCC2)nc2ccccc12)c1ccccc1 (centres undefined) | -116 | 1 | 1 | 2 | 100* | 23
CN(c1ccc(C(=O)N2CCN(Cc3ccc4c(c3)OCO4)CC2)cc1)S(=O)(=O)c1ccccc1 | -14 | 0.9 | 1 | -14 | 96* | 19
O=C1C=CC(=O)N1CCNc1ncc(C(F)(F)F)cc1Cl | 2 | 1.9 | 1.3 | -6 | 2 | 97*
Cc1ccc(C)c(NC(=O)c2ccccc2Sc2ccc([N+](=O)[O-])cc2Cl)c1 | 38 | 1 | 0.9 | 3 | 96* | 57
CC1(C)CC(=O)CC(=O)/C1=N\Nc1c(Cl)cc(Cl)cc1Cl | 11 | 1 | 1 | -6 | -8 | 3
CC(C)(C)OC(=O)CC[C@@H](C(=O)N1CCN(C(=O)OC(C)(C)C)CC1)n1cc(C(Cc2ccc(O)cc2)NC(=O)OC(C)(C)C)nn1 (some centres undefined) | 10 | 1 | 0.9 | . | -5 | -6
CCCCCCP(=O)(O)c1ccccc1 | -11 | 1.1 | 1 | 8 | -7 | 61*
O=C(COC(=O)Cc1ccccc1F)Nc1ccc(F)cc1F | -32 | 1 | 0.9 | 8 | -1 | -4
CCOCCCNC(=O)/C(C#N)=C/c1ccc(-c2ccc(S(=O)(=O)N3CCOCC3)cc2)o1 | -124 | 0.9 | 1 | -13 | 18 | 10
COc1ccc(OC)c(Nc2nc(-c3sc(NC(=O)c4ccccc4)nc3C)cs2)c1 | 11 | 0.9 | 0.8 | 1 | -1 | 26
NS(=O)(=O)c1ccc(NC(=S)NCCc2ccccc2)cc1 | -13 | 1 | 0.9 | -1 | 7 | -13
CC(C)(C)c1ccc(OCC(=O)NCCN2CCCC2)cc1 | 19 | 1 | 1 | . | 80* | .
